Converted amounts (≈) assume the structure as drawn.
Columns and labels:
Type in all cases: functional
Enterococcus faecalis [1] = test: Antibacterial activity against Enterococcus faecalis 14-2 after 18 to 24 hrs
Summary of the method: (§1)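 MIC by standard NCCLS reference procedure (M100-S11); lowest concentration of compound inhibiting visible bacterial growth after incubation at 35 °C for 18–24 h, read as complete inhibition of growth. Ciprofloxacin, levofloxacin and moxifloxacin run alongside as reference agents.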

Enterococcus faecium [2] = test: Antibacterial activity against Enterococcus faecium 14-1 after 18 to 24 hrs; summary of the method: as §1
Enterococcus faecium [3] = test: Antibacterial activity against Enterococcus faecium 14-2 after 18 to 24 hrs; summary of the method: as §1
Enterococcus faecium [4] = test: Antibacterial activity against Enterococcus faecium 14-5 after 18 to 24 hrs; summary of the method: as §1
Enterococcus faecium [5] = test: Antibacterial activity against Enterococcus faecium 14-6 after 18 to 24 hrs; summary of the method: as §1
[6] = system: Mycobacterium tuberculosis; test: Antimycobacterial activity against Mycobacterium tuberculosis H37Rv ATCC 27294 by alamar blue assay
Summary of the method: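 Microplate Alamar Blue Assay; MIC is the lowest concentration giving ≥90% reduction in fluorescence relative to the mean of replicate bacterium-only controls. MDR strain 6133 is resistant to isoniazid and rifampicin.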

Escherichia coli [7] = test: Antibacterial activity against Escherichia coli ATCC 25922 after 18 to 24 hrs; summary of the method: as §1
Escherichia coli [8] = test: Antibacterial activity against ESBL-positive Escherichia coli 14-1 after 18 to 24 hrs; summary of the method: as §1
Escherichia coli [9] = test: Antibacterial activity against ESBL-positive Escherichia coli 14-2 after 18 to 24 hrs; summary of the method: as §1
Escherichia coli [10] = test: Antibacterial activity against Escherichia coli 14-1 after 18 to 24 hrs; summary of the method: as §1
Escherichia coli [11] = test: Antibacterial activity against Escherichia coli 14-2 after 18 to 24 hrs; summary of the method: as §1
Klebsiella pneumoniae [12] = test: Antibacterial activity against ESBL-positive Klebsiella pneumoniae 14-17 after 18 to 24 hrs; summary of the method: as §1
Klebsiella pneumoniae [13] = test: Antibacterial activity against ESBL-positive Klebsiella pneumoniae 14-18 after 18 to 24 hrs; summary of the method: as §1
Klebsiella pneumoniae [14] = test: Antibacterial activity against ESBL-positive Klebsiella pneumoniae 14-19 after 18 to 24 hrs; summary of the method: as §1
Klebsiella pneumoniae [15] = test: Antibacterial activity against Klebsiella pneumoniae 14-1 after 18 to 24 hrs; summary of the method: as §1
Klebsiella pneumoniae [16] = test: Antibacterial activity against Klebsiella pneumoniae 14-2 after 18 to 24 hrs; summary of the method: as §1
Klebsiella pneumoniae [17] = test: Antibacterial activity against Klebsiella pneumoniae 14-3 after 18 to 24 hrs; summary of the method: as §1
Klebsiella pneumoniae [18] = test: Antibacterial activity against Klebsiella pneumoniae 14-4 after 18 to 24 hrs; summary of the method: as §1
Pseudomonas aeruginosa [19] = test: Antibacterial activity against Pseudomonas aeruginosa ATCC 27853 after 18 to 24 hrs; summary of the method: as §1
Pseudomonas aeruginosa [20] = test: Antibacterial activity against Pseudomonas aeruginosa 14-9 after 18 to 24 hrs; summary of the method: as §1
Pseudomonas aeruginosa [21] = test: Antibacterial activity against Pseudomonas aeruginosa 14-14 after 18 to 24 hrs; summary of the method: as §1
Pseudomonas aeruginosa [22] = test: Antibacterial activity against Pseudomonas aeruginosa 14-15 after 18 to 24 hrs; summary of the method: as §1
Pseudomonas aeruginosa [23] = test: Antibacterial activity against Pseudomonas aeruginosa 14-16 after 18 to 24 hrs; summary of the method: as §1
Pseudomonas aeruginosa [24] = test: Antibacterial activity against Pseudomonas aeruginosa 14-19 after 18 to 24 hrs; summary of the method: as §1
Staphylococcus aureus [25] = test: Antibacterial activity against Staphylococcus aureus CMCC 26003 after 18 to 24 hrs; summary of the method: as §1
Staphylococcus aureus [26] = test: Antibacterial activity against methicillin-sensitive Staphylococcus aureus 14-1 after 18 to 24 hrs; summary of the method: as §1
Staphylococcus aureus [27] = test: Antibacterial activity against methicillin-sensitive Staphylococcus aureus 14-2 after 18 to 24 hrs; summary of the method: as §1
Staphylococcus aureus [28] = test: Antibacterial activity against methicillin-sensitive Staphylococcus aureus 14-3 after 18 to 24 hrs; summary of the method: as §1
Staphylococcus aureus [29] = test: Antibacterial activity against methicillin-sensitive Staphylococcus aureus 14-4 after 18 to 24 hrs; summary of the method: as §1
Staphylococcus aureus [30] = test: Antibacterial activity against methicillin-resistant Staphylococcus aureus 14-4 after 18 to 24 hrs
Staphylococcus aureus [31] = test: Antibacterial activity against methicillin-resistant Staphylococcus aureus 14-5 after 18 to 24 hrs
[32] = system: Staphylococcus epidermidis; test: Antibacterial activity against methicillin-sensitive Staphylococcus epidermidis 14-2 after 18 to 24 hrs; summary of the method: as §1
[33] = system: Staphylococcus epidermidis; test: Antibacterial activity against methicillin-resistant Staphylococcus epidermidis 14-21 after 18 to 24 hrs
[34] = system: Staphylococcus epidermidis; test: Antibacterial activity against methicillin-resistant Staphylococcus epidermidis 14-22 after 18 to 24 hrs
[35] = system: Staphylococcus epidermidis; test: Antibacterial activity against methicillin-resistant Staphylococcus epidermidis 14-37 after 18 to 24 hrs
[36] = system: Staphylococcus epidermidis; test: Antibacterial activity against methicillin-resistant Staphylococcus epidermidis 14-39 after 18 to 24 hrs
Streptococcus pneumoniae = test: Antibacterial activity against Streptococcus pneumoniae ATCC 19615 after 18 to 24 hrs; summary of the method: as §1
Enterococcus faecalis [37] = test: Antibacterial activity against Enterococcus faecalis 14-1 after 18 to 24 hrs; summary of the method: as §1

Row | Compound | MIC (Enterococcus faecalis [1]) [µg/mL] | MIC (Enterococcus faecium [2]) [µg/mL] | MIC (Enterococcus faecium [3]) [µg/mL] | MIC (Enterococcus faecium [4]) [µg/mL] | MIC (Enterococcus faecium [5]) [µg/mL] | MIC90 [6] [µg/mL] | MIC (Escherichia coli [7]) [µg/mL] | MIC (Escherichia coli [8]) [µg/mL] | MIC (Escherichia coli [9]) [µg/mL] | MIC (Escherichia coli [10]) [µg/mL] | MIC (Escherichia coli [11]) [µg/mL] | MIC (Klebsiella pneumoniae [12]) [µg/mL] | MIC (Klebsiella pneumoniae [13]) [µg/mL] | MIC (Klebsiella pneumoniae [14]) [µg/mL] | MIC (Klebsiella pneumoniae [15]) [µg/mL] | MIC (Klebsiella pneumoniae [16]) [µg/mL] | MIC (Klebsiella pneumoniae [17]) [µg/mL] | MIC (Klebsiella pneumoniae [18]) [µg/mL] | MIC (Pseudomonas aeruginosa [19]) [µg/mL] | MIC (Pseudomonas aeruginosa [20]) [µg/mL] | further results
1 | CCO/N=C1\CN(c2nc3c(cc2F)c(=O)c(C(=O)O)cn3[C@@H]2C[C@@H]2F)CC1(C)CN (stereo partly specified) | 0.03 (≈ 0.0689 µM) | 2 (≈ 4.59 µM) | 2 (≈ 4.59 µM) | 4 (≈ 9.19 µM) | 8 (≈ 18.4 µM) | 0.333 (≈ 0.765 µM) | < 0.008 | 4 (≈ 9.19 µM) | 128 (≈ 294 µM) | 32 (≈ 73.5 µM) | 32 (≈ 73.5 µM) | 4 (≈ 9.19 µM) | 4 (≈ 9.19 µM) | 128 (≈ 294 µM) | 128 (≈ 294 µM) | 128 (≈ 294 µM) | 128 (≈ 294 µM) | 128 (≈ 294 µM) | 2 (≈ 4.59 µM) | 4 (≈ 9.19 µM) | MIC (Pseudomonas aeruginosa [21]): 8 µg/mL (≈ 18.4 µM); MIC (Pseudomonas aeruginosa [22]): 8 µg/mL (≈ 18.4 µM); MIC (Pseudomonas aeruginosa [23]): 8 µg/mL (≈ 18.4 µM); MIC (Pseudomonas aeruginosa [24]): 8 µg/mL (≈ 18.4 µM); MIC (Staphylococcus aureus [25]): < 0.008 µg/mL; MIC (Staphylococcus aureus [26]): 2 µg/mL (≈ 4.59 µM); MIC (Staphylococcus aureus [27]): < 0.008 µg/mL; MIC (Staphylococcus aureus [28]): < 0.008 µg/mL; MIC (Staphylococcus aureus [29]): < 0.008 µg/mL; MIC (Staphylococcus aureus [30]): 4 µg/mL (≈ 9.19 µM); MIC (Staphylococcus aureus [31]): 4 µg/mL (≈ 9.19 µM); MIC [32]: 8 µg/mL (≈ 18.4 µM); MIC [33]: 2 µg/mL (≈ 4.59 µM); MIC [34]: 2 µg/mL (≈ 4.59 µM); MIC [35]: 8 µg/mL (≈ 18.4 µM); MIC [36]: 8 µg/mL (≈ 18.4 µM); MIC (Streptococcus pneumoniae): < 0.008 µg/mL; MIC (Enterococcus faecalis [37]): 8 µg/mL (≈ 18.4 µM)
2 | CC1(CN)CN(c2nc3c(cc2F)c(=O)c(C(=O)O)cn3[C@@H]2C[C@@H]2F)C/C1=N\OCc1ccccc1 (stereo partly specified) | 0.25 (≈ 0.503 µM) | 4 (≈ 8.04 µM) | 4 (≈ 8.04 µM) | 8 (≈ 16.1 µM) | 8 (≈ 16.1 µM) | 0.514 (≈ 1.03 µM) | 0.125 (≈ 0.251 µM) | 8 (≈ 16.1 µM) | > 128 | > 128 | > 128 | 16 (≈ 32.2 µM) | 32 (≈ 64.3 µM) | 64 (≈ 129 µM) | 128 (≈ 257 µM) | > 128 | 128 (≈ 257 µM) | > 128 | 8 (≈ 16.1 µM) | 16 (≈ 32.2 µM) | MIC (Pseudomonas aeruginosa [21]): 32 µg/mL (≈ 64.3 µM); MIC (Pseudomonas aeruginosa [22]): 32 µg/mL (≈ 64.3 µM); MIC (Pseudomonas aeruginosa [23]): 32 µg/mL (≈ 64.3 µM); MIC (Pseudomonas aeruginosa [24]): 8 µg/mL (≈ 16.1 µM); MIC (Staphylococcus aureus [25]): < 0.008 µg/mL; MIC (Staphylococcus aureus [26]): 2 µg/mL (≈ 4.02 µM); MIC (Staphylococcus aureus [27]): < 0.008 µg/mL; MIC (Staphylococcus aureus [28]): < 0.008 µg/mL; MIC (Staphylococcus aureus [29]): < 0.008 µg/mL; MIC (Staphylococcus aureus [30]): 8 µg/mL (≈ 16.1 µM); MIC (Staphylococcus aureus [31]): 4 µg/mL (≈ 8.04 µM); MIC [32]: 16 µg/mL (≈ 32.2 µM); MIC [33]: 4 µg/mL (≈ 8.04 µM); MIC [34]: 4 µg/mL (≈ 8.04 µM); MIC [35]: 16 µg/mL (≈ 32.2 µM); MIC [36]: 16 µg/mL (≈ 32.2 µM); MIC (Streptococcus pneumoniae): < 0.008 µg/mL; MIC (Enterococcus faecalis [37]): 32 µg/mL (≈ 64.3 µM)
